System: MS2 coat protein
Test: apparent Kd, MS2 coat protein; higher = weaker binding; RNA-MaP array; FMN 200 µM where present
In short: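 The titrant was SNAP-549-labelled MS2 coat protein, run from 0.7 or 1.5 nM in doubling steps to 3 µM. It was applied to designs transcribed by stalled E. coli RNA polymerase on Illumina sequencing-chip clusters, without ligand first and then with constant ligand, in 100 mM Tris-HCl pH 7.5, 80 mM KCl, 4 mM MgCl2, BSA, DTT, yeast tRNA and Tween-20. The apparent Kd is the median of filtered per-cluster binding-curve fits, with green signal normalised to red-channel RNA signal and control-cluster median Fmax.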

[1] = designed as: ON switch for flavin mononucleotide, no ligand
[2] = ligand present: flavin mononucleotide, designed as: ON switch for flavin mononucleotide
[3] = designed as: OFF switch for flavin mononucleotide, no ligand
[4] = ligand present: flavin mononucleotide, designed as: OFF switch for flavin mononucleotide

Sequence | apparent Kd [1] [nM] | apparent Kd [2] [nM] | apparent Kd [3] [nM] | apparent Kd [4] [nM]
GGCUAACAUGAGGAUCACCCAUGUCGCCAAAAUCGAGGAUAUGGGUGCCAGCUCGGGCAGCCAGAAGGCGACAAAA | 225 | 33.1 |  | 
AUCUUUAACAUAGGAUAUAGUAUGAUGGUUUAAUUAGAAGGAUGUCACAUGAGGAUCACCCAUGUAAUAGGAUUACCCAUGUAU |  |  | 20.2 | 15.7
UGAAAUCAUGUAGGAUAUGCAUGGCGCAGCUACGCAGAAGGACAUGAGGAUCACCCAUGUUAUAGCUACCCAGUUCGGUGGCAA |  |  | 30.6 | 173
UGGUACUAGGGAGGAUAUGGGAAGAUACAUGAGGAUCACCCAUGUUUAAGAAUGCCGAUAGGCAACUAGAAGGCCCUAGUACCU | 406 | 18.7 |  | 
GGAUGACAAAGUCAUCCAAAUCGAACAUGAGGAUCACCCAUGUAGGAUAUGGUACUCAAAGAGUACCAGAAGGACAUGUGCUUU |  |  | 40 | 191
AAUAACAGAGGAUAUACUAUUUUAUGUGUUUAUUGUUUUAAACAUGAGGAUCACCCAUGUAGAAGGCUGAGUAA |  |  | 42.2 | 59.8
AUAUGACAUGAGGAUCACCCAUGUAUUCGAGCAUGAGGAUAUAUGACUCGUCAUCGGCGGAUAGAAGGCAUGGUUG | 88.5 | 143 |  | 
CCACGACCGGAGAAGGCAGUUUGUGGGCCUGUUCCUGUCGGAUACAUGAGGAUCACCCAUGUACCUGAGGAUAUCUGGUCGUAG |  |  | 4.99 | 5.57
GGGUAUAUUACAUGAGGAUCACCCAUGUCAGAAAGGGUAAUCAGAAGGUACUAUUAGAGAAAGAGUAAGGAUAUGAUUAUACCC | 176 | 22.8 |  | 
AUCUUGCGAGGAUAUACUUACUUUUUUUCAUUUGGUUGCGAACAUGAGGAUCACCCAUGUAGAAGGUGCAUAAC |  |  | 27.6 | 23.6
GCAUGACAAAGUCAUGCAUAACGAACAUGAGGAUCACCCAUGUAGGAUAUGCUACUCAAAGAGUAGCAGAAGGACAUGUGCCUU |  |  | 34.2 | 263
AGAAACUACGAGAAGGACAUGUGGUCCUUCAGAAACAUGAGGAUCACCCAUGUAGGAUAUCGUAGUUUCAGGAUCGUGAGAUCA |  |  | 54.4 | 20.8
AUGAGCCGAGGAGGAUAUGACGGGUGCUAAAUCACAUGAGGAUCACCCAUGUCAGAAGGCCUCGCCAUAUUUGAUGCUUUAGAG |  |  | 201 | 9.55
GCAUGCGUUCGAGGAUAUCGGUGAGAAACGGAACGAGAAGGCGAUCGAAUGUCACAUAUUAUGUACAUGAGGAUCACCCAUGUA | 126 | 37.8 |  | 
CGAUGGUAUAUAGGAUAUCAUGUGCAAACAUGAGGAUCACCCAUGUAGGAACGUCAGUUCAAUAAUGAGAAGGAUAUACCAUCG | 35.1 | 10.9 |  | 
GAUGCUAUCCGAGGAUAUUCAUACCGGAAACGGACAUGAGGAUCACCCAUGUGGCGAAAGCCUUGGGAGAAGGCGGAUAGCAUC | 581 | 23.4 |  | 
GGGUACAUCCGAGGAUAUCAUGUAAAUACAUGAGGAUCACCCAUGUCGAUGGAGACAUCGGAGAUUGAGAAGGCCGAUGUACCG | 344 | 22.9 |  | 
AAGCUGGUAGGAUAUACUAGGGCGAUUAAUACGCCGAUAGUACAUGAGGAUCACCCAUGUAGAAGGGCCAGAAA |  |  | 27.5 | 22.1
CAUCAUGCGUCUAAGGAUAUGUCUCACAAGACAUGAGGAUCACCCAUGUAGAAUAAAUAAAUGAUGCAGAAGGUGGAGCGCAUGC | 343 | 57.4 |  | 
UUAAAUCAUGUAGGAUAUGCAUGGCGAAGCUACGCAGAAGGACAUGAGGAUCACCCAUGUUAUAGCUACCCAGAUCGGUGGCAA |  |  | 90.2 | 237
AAAUAAAGCAGUGUAUUAAGAUCACAUGAGGAUCACCCAUGUAGAAGGCUCGAGCAAAAUGCUCGAGAGGAUAUGCAACACUGC |  |  | 5.12 | 35
CGGCAUCAUGUAGGAUAUGCGUGGCGAAGCUAUGCAGAAGGACAUGAGGAUCACCCAUGUCUUACUGUGCGUACACAGUUGCCG |  |  | 6.29 | 11.2
CUUAUGUGAGGAUAUCAGUAGUGAUACGAUAGUAUUACUGCUGAGAAGGUACAUGAGGAUCACCCAUGUUCCUC |  |  | 17.1 | 20.4
AUGCGGUCAGGAUAUGCAUGGCGGGACUUGCGUCGUGGCGUGGAGAAGGGACAUGAGGAUCACCCAUGUGGAGG |  |  | 108 | 87
GGAAAACAUGAGGAUCACCCAUGUGAGGAUAUCGAUGUCCACCCUCCCGUGCGGGACUCGAGAAGGCACUUGGA |  |  | 50.9 | 56.4
UGCUAACUGUAGAAGGGUGACAUGAGGAUCACCCAUGUGCACGCGCGAUUUACGGCGCGCGUGCCACAGGAUAUACAGUCGAGU | 28.3 | 54.4 |  | 
AAAAGGCUAGGAUAUACCAGUGGGUGUAAGAACUCAAAGUUACAUGAGGAUCACCCAUGUAGAAGGAGUAAAAU |  |  | 17.1 | 40
UUUGCAUUCCGAGGAUAUUCAUUUAAUGACUUCACAUGAGGAUCACCCAUGUGGCGAUAGCCUAGGGAGAAGGCGGUUUGCUUU | 24.4 | 19.6 |  | 

Sequence | apparent Kd [1] [nM] | apparent Kd [2] [nM] | apparent Kd [3] [nM] | apparent Kd [4] [nM]
UGUAUGGACAGAGGAUAUGCCGAUAGGAUCUAUUAUCGAAGAAUCCUCACAUGAGGAUCACCCAUGUAGAAGGCUGUCCAUACU |  |  | 9.32 | 35.8
AAUAACAGAGGAUAUACUGUUUUAUGUAUUUAUUAUUUUGAACAUGAGGAUCACCCAUGUAGAAGGCUGAUUAA |  |  | 33.3 | 28.4
CCUGGCUUAGGAUAUACAGGAUCCGGGAACCCGGAAGUGAAACAUGAGGAUCACCCAUGUAGAAGGAAGAAAGC |  |  | 28.8 | 16.5
GGUGCACGCACAGGAUAUCCGGCGGAGCUCGUCGGAGAAGGGUGACAUGAGGAUCACCCAUGUACGUGCAACCCAGUUUGAGAG | 45.2 | 30.7 |  | 
GUCGGAAACGACAAAAGUACCCGAGCAGAAGGCAUGUCAUAAGACAUGAGGAUCACCCAUGUGCAUGAGGAUAUGCUCGGGUAC | 5.83 | 5.28 |  | 
GGGUACAUGGGAGGAUAUGGGACAUGAGGAUCACCCAUGUGAAAAUUAAAUAUGCCGAGAGGCAACUAGAAGGCCCAUGUACCG | 31.1 | 15.3 |  | 
GCGUAAUAGGUGUAGCUAGUCGUACAAGAAGGGUGGAGAACAUGAGGAUCACCCAUGUGGUCUAUACAGGAUAUUGUUAUACGC | 176 | 30.5 |  | 
AUCCGGCGUGUAGGAUAUGGAAACGAUUAGGAUCCAGAAGGACAUGAGGAUCACCCAUGUACAUGUAAACAGUCAUCACCGGAA |  |  | 14.5 | 52.2
GCAUACUAAGGAUAUACAUGAGGAUCACCCAUGUUGCCAAAUGGCAGCAUCACCUGGAGUAGAAGGUAGAUGUA |  |  | 35 | 33.3
UGAGCCUCGUGAGGAUAUACAUGAGGAUCACCCAUGUAAAUGGAAGAACGGAGGAAACUCCGAAUGUAGAAGGCACGAGGCUCA |  |  | 145 | 773
AUCAGCUCGUCAGGAUAUACGUCACUGCGUCAGCAGUGUGGUAAGAUCACAUGAGGAUCACCCAUGUAGAAGGGCCGAGCUGAU |  |  | 12.2 | 184
UUGGACGUCGUAGGAUAUGUAGGAUAUUCCUACAUGAGGAUCACCCAUGUUGACAUGGAAGACGGACAGAAGGACGAUGUCCAU | 490 | 12.8 |  | 
GUCGUUGUCUGGUCGAGGAUAGGGCAGGAUAUACAUGAGGAUCACCCAUGUGAAGCGCGAAGGAGGUAGAAGGGCCCACGUCAU |  |  | 14.7 | 14.8
UUGUUAUAUGUAGGAUAUGCGUAUUAUUAUUAUGCAGAAGGACAUGAGGAUCACCCAUGUAUGUUGUUGUUAUAUAUUAUAUAU |  |  | 22.9 | 26.2
AAAAAACAUGAGGAUCACCCAUGUCAGGAUAUCGAAAAAAAAAAAAAAAAAAAAAAAACGAGAAGGGACAAAAA |  |  | 99.3 | 104
UAAGUUGUGGUAGGAUAUACUUUAAAUUUCUCUAUCCAUACAUGAGGAUCACCCAUGUUUACAUUGUAGAAGGACCUUUUUGUU |  |  | 24.2 | 21.1
UUAUGAGCGAUAGGAUAUACUGAGAUUGAAUGGGUAGAAGGAUCGAUCGUGUAGAAGACAUGAGGAUCACCCAUGUUACGGGCC | 97 | 218 |  | 
UCUUUGCUAUAUACAUGAGGAUCACCCAUGUCCACUGACAGACAGGAUAUCCUUAGAAACUAGCAGGAGAAGGGUCAGUCAUAC | 140 | 74.8 |  | 
GAAGCACAUGAGGAUCACCCAUGUAAGGAUAUACGUCUGGUCCGGCCGGACCAGUACCGUAGAAGGUACGUAAA |  |  | 19.1 | 23
GGCCGGAAUGUAGGAUAUGGAUAUUUAAAUAUACCAGAAGGACAUGAGGAUCACCCAUGUAUAAUAAUUAACAAACUUAGAUCC |  |  | 32.7 | 121
UGUGUCAUCGAGAAGGCCUCAACAUGAGGAUCACCCAUGUUGUAAUAUGGGAGGAUAUCGAUGAUACAGCUACGUUUCGUAGCG | 19.8 | 5.56 |  | 
UUUAAUUAGUAAGGAUAUACUAGUGAUUAGCUUGUAGAAGGUACAGUCUUAUGUAUAACAAAUUAACAUGAGGAUCACCCAUGU | 10.6 | 7.99 |  | 
GGCAGAUUCCACAUGAGGAUCACCCAUGUGCUCUUCCGGGCACAGGAUAUCCGCAGUGGUUUCUUGGAGAAGGGUGCUGAUUAA | 26.8 | 42.4 |  | 
AAGUAUAAGGGCAUUAAACAUGAGGAUCACCCAUGUACAAUAGAGGAUAUGCAUUUUGGUUUAGAGUAGAAGGUUAGAGAAUAU |  |  | 28 | 33.4
AACAGUAGAGGAUAUACAUGAGGAUCACCCAUGUGAGAUUUAAGUGGCGUACCACAAAGUAGAAGGCUACUGGA |  |  | 36.2 | 161
AUUAUUAAGGUAGGAUAUAGUAAAAUAAUUUAAUUAGAAGGAUCUCACAUGAGGAUCACCCAUGUAAGAGGAUCACCCAUGUAU |  |  | 10.8 | 9.53
ACCUUAAAAGUGAGGAUAUCUAGGGCCAAAUGGCCGGAGAAGGCACAUGAGGAUCACCCAUGUAACGCCAUGGA |  |  | 13.7 | 43.7

— the EternaBench riboswitch data
